Experimental data: ChEMBL document CHEMBL2311473, “Characterization of antimicrobial, cytotoxic, and antiendotoxin properties of short peptides with different hydrophobic amino acids at "a" and "d" positions of a heptad repeat sequence” (J Med Chem, 2013)
Converted amounts (≈) assume the structure as drawn. The source made the active and inactive calls. The calls are words filed in the database; no cut-off is given here.

How the values were obtained:
[1] = system: Staphylococcus aureus; assay: Bactericidal activity against Staphylococcus aureus ATCC 9144 assessed as induction of membrane depolarization at up to 7 uM by DiSC3(5) staining-based fluorescence assay; format: functional, organism-based
Summary of the method: (§1)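 Membrane potential dye diS-C3-5 preincubated 1 h with hRBC or S. aureus suspensions; I0 is steady-state fluorescence after this incubation. Peptide then added at varying concentrations. Depolarization expressed as percentage fluorescence recovery (Ft) versus peptide concentration.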

[2] = system: Cryptococcus neoformans; assay: Antifungal activity against Cryptococcus neoformans after 72 hrs by NCCLS microbroth dilution method; format: functional
Summary of the method: (§2)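 Microbroth dilution in MOPS-buffered RPMI 1640 following NCCLS guidelines. Inoculum 1−5 × 10^3 cells/mL, peptide range 50−0.36 (mass/mL). Plates held in a moist chamber at 35 °C and A492 read after 48 h (Candida spp.), 72 h (A. fumigatus, S. schenckii, C. neoformans) or 96 h (T. mentagrophytes). MIC taken as 90% growth inhibition versus growth control.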

[3] = system: RAW264.7; assay: Antiinflammatory activity in mouse RAW264.7 cells assessed as inhibition of LPS-induced NO production at 6 uM by Griess method; format: functional; design: scale not given: the % may be the effect or the level left
Summary of the method: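 RAW 264.7 cells plated at 5 × 10^5/well and exposed to LPS (E. coli 0111:B4, 1 μg/mL) together with peptide at varying doses. Cells with and without LPS served as maximum and basal NO controls. Nitrite in the supernatant measured by Griess reagent at 548 nm against a sodium nitrite standard curve, and percent inhibition of NO calculated.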

[4] = Induction of dissipation of diffusion potential in PC/Chol lipid vesicles by fluorescence assay; format: physicochemical
Summary of the method: (§3)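 SUVs of PC/Chol (8:1 w/w) or PE/PG (7:3 w/w) treated with peptide. Dissipation of diffusion potential taken as percentage fluorescence recovery ~5 min after peptide addition, with valinomycin used for reference levels. Plotted against peptide/lipid molar ratio.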

[5] = Drug uptake in human RBC assessed as membrane localization at 9 uM after 10 to 30 mins by confocal microscopic analysis; format: ADME; conditions: erythrocyte
Summary of the method: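 Fresh hRBCs (3% in PBS) incubated with NBD-labeled peptide (~9.0 μM) for 10–30 min at 37 °C. Washed, fixed in 2% paraformaldehyde 10 min, and imaged by confocal microscopy at constant photomultiplier setting.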

[6] = system: Candida albicans; assay: Antifungal activity against Candida albicans after 48 hrs by NCCLS microbroth dilution method; format: functional; summary of the method: as §2
[7] = system: RAW264.7; assay: Antiinflammatory activity in mouse RAW264.7 cells assessed as downregulation of LPS-induced iNOS2 expression at 4.5 uM after 24 hrs by Western blotting analysis; format: functional, cell-based
Summary of the method: (§4)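 RAW 264.7 cells (~2 × 10^5) stimulated with LPS 1 μg/mL plus peptide 4.5 μM for 24 h. Cells washed in ice-cold PBS and lysed in Laemmli buffer. SDS-PAGE (8% gel iNOS-2, 12% TNF-α), nitrocellulose transfer, alkaline phosphatase secondary with NBT/BCIP. Band densities normalized to β-actin. LPS-only and untreated cells served as controls.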

[8] = system: Staphylococcus epidermidis; assay: Antibacterial activity against Staphylococcus epidermidis NRRL B-4268 after 18 hrs by broth dilution method; format: functional; conditions: NRRL B-4268, 18 h
Summary of the method: (§5)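 Bacteria grown aerobically at 37 °C in Mueller-Hinton broth to mid-log phase (OD600), diluted to ~10^6 cfu/mL, then mixed 1:1 with 2-fold serial peptide dilutions in water. Incubation ~18 h at 37 °C before MIC read-out (μM).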

[9] = system: Escherichia coli; assay: Bactericidal activity against Escherichia coli ATCC 10536 assessed as induction of membrane damage at 5 uM after 30 mins by propidium iodide staining-based flow cytometric analysis; format: functional, organism-based
Summary of the method: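 Mid-log E. coli incubated with peptide (~5.0 μM) 30 min at 37 °C with shaking. Cells washed twice in PBS, stained with propidium iodide 30 min at 4 °C, washed and resuspended. 10000 events per sample by flow cytometry, compared with peptide-free control.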

[10] = system: Lipopolysaccharide (LPS); assay: Binding affinity to LPS assessed as inhibition of LPS-induced LAL enzyme activation at 4.5 uM after 30 mins by spectrophotometric analysis
Summary of the method: (§6)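 Chromogenic limulus amoebocyte lysate endotoxin kit. Peptide binding to LPS estimated from inhibition of LPS-induced LAL enzyme activation, i.e. reduced substrate colour, and reported as percentage LPS binding.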

[11] = system: Trichophyton mentagrophytes; assay: Antifungal activity against Trichophyton mentagrophytes after 96 hrs by NCCLS microbroth dilution method; format: functional; summary of the method: as §2
[12] = Binding affinity to PC/Chol lipid vesicles assessed as decrease in acrylamide-induced tryptophan fluorescence quenching at 1 uM; format: physicochemical
Summary of the method: (§7)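 Acrylamide quencher added in aliquots from 3.0 M stock to peptide with PC/Chol (8:1) or PE/PG (7:3) SUVs, peptide/lipid 1:100. Trp excited at 295 nm. Values corrected for dilution and vesicle-blank scatter, then fitted to Stern–Volmer F0/F = 1 + KSV[Q].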

[13] = system: Sporothrix schenckii; assay: Antifungal activity against Sporothrix schenckii after 72 hrs by NCCLS microbroth dilution method; format: functional; summary of the method: as §2
[14] = system: Bacillus subtilis; assay: Antibacterial activity against Bacillus subtilis ATCC 6633 after 18 hrs by broth dilution method; format: functional; conditions: ATCC 6633, 18 h; summary of the method: as §5
[15] = system: Escherichia coli; assay: Drug uptake in Escherichia coli ATCC 10536 assessed as membrane localization at 3 uM after 30 mins by confocal microscopic analysis; format: ADME, organism-based; conditions: in vivo, 0.5 h
Summary of the method: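 E. coli (~10^6 CFU/mL) in LB incubated with fluorescent-labeled peptide (~3.0 μM) for half an hour. Cells centrifuged, washed and imaged by confocal microscopy (DIC and fluorescence).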

[16] = system: RAW264.7; assay: Antiinflammatory activity in mouse RAW264.7 cells assessed as inhibition of LPS-induced IL6 secretion at 1.5 to 4.5 uM after 12 hrs by ELISA; format: functional, cell-based
Summary of the method: (§8)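 RAW 264.7 cells treated with LPS alone or LPS plus peptide. TNF-α and IL-6 measured by ELISA in culture supernatant and expressed as percentage inhibition of LPS-induced secretion. Mean of three independent experiments, SD shown.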

[17] = system: Staphylococcus aureus; assay: Antibacterial activity against Staphylococcus aureus ATCC 9144 after 18 hrs by broth dilution method; format: functional; conditions: ATCC 9144, 18 h; summary of the method: as §5
[18] = system: RAW264.7; assay: Antiinflammatory activity in mouse RAW264.7 cells assessed as inhibition of LPS-induced TNFalpha secretion at 1.5 to 4.5 uM after 12 hrs by ELISA; format: functional, cell-based; summary of the method: as §8
[19] = system: Lipopolysaccharide (LPS); assay: Binding affinity to LPS assessed as increase in helical structure at 36 uM by circular dichroism analysis
Summary of the method: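 CD spectra of peptides (36 μM) recorded alone and with LPS at 3.8 and 6.25 μM.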

[20] = system: Escherichia coli; assay: Antibacterial activity against Escherichia coli ATCC 10536 after 18 hrs by broth dilution method; format: functional; conditions: ATCC 10536, 18 h; summary of the method: as §5
[21] = Induction of dissipation of diffusion potential in PE/PG lipid vesicles by fluorescence assay; format: physicochemical; summary of the method: as §3
[22] = Cytotoxicity against human RBC assessed as induction of membrane damage at 25 uM after 5 mins by annexin V-FITC staining-based FACS flow cytometric analysis; format: cell-based; conditions: erythrocyte
Summary of the method: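 hRBCs (~3.0 × 10^7 cells/mL) treated with peptide (~25.0 μM) for 5 min at room temperature. Stained with FITC-annexin V and analysed by flow cytometry, 10000 events, compared with untreated control.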

[23] = system: Aspergillus fumigatus; assay: Antifungal activity against Aspergillus fumigatus after 72 hrs by NCCLS microbroth dilution method; format: functional; summary of the method: as §2
[24] = system: Klebsiella pneumoniae; assay: Antibacterial activity against Klebsiella pneumoniae ATCC 27736 after 18 hrs by broth dilution method; format: functional; conditions: ATCC 27736, 18 h; summary of the method: as §5
[25] = system: Lipopolysaccharide (LPS); assay: Binding affinity to LPS assessed as inhibition of LPS-induced LAL enzyme activation at 18 uM after 30 mins by spectrophotometric analysis; summary of the method: as §6
[26] = Binding affinity to PE/PG lipid vesicles assessed as decrease in decrease in acrylamide-induced tryptophan fluorescence quenching at 1 uM; format: physicochemical; summary of the method: as §7
[27] = Cytotoxicity against human RBC assessed as induction of membrane depolarization at up to 16 uM by DiSC3(5) staining-based fluorescence assay; format: cell-based; conditions: erythrocyte; summary of the method: as §1
[28] = Cytotoxicity against human RBC assessed as hemolysis at 60 uM; format: cell-based, Erythrocyte; conditions: red blood cells (RBC), read-out: Activity
Summary of the method: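 hRBCs in PBS exposed to peptide. Hemoglobin release read as supernatant absorbance at 540 nm. Hemolysis % = (Asample − Ablank)/(Atriton − Ablank) × 100, with PBS blank and 0.2% Triton X-100 (final) as 100% reference.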

[29] = system: Lipopolysaccharide (LPS); assay: Binding affinity to FITC-tagged LPS assessed as induction of disintegration up to 40 uM by […]; conditions: in the assay text read “fluorescence dequenching” for “circular dichroism”
Summary of the method: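 FITC-LPS (0.5 μg/mL) titrated with increasing peptide concentrations. Disaggregation read as dequenching, i.e. rise in FITC fluorescence, monitored after each addition until emission reached equilibrium.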

[30] = system: NIH3T3; assay: Cytotoxicity against mouse 3T3 cells assessed as cell viability up to 25 uM by MTT assay; format: cell-based
Summary of the method: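 Murine 3T3 fibroblasts, grown in DMEM/IMDM with 10% FCS at 37 °C, 5% CO2, seeded at 10000 cells/well. Viability after peptide exposure measured by MTT (mitochondrial dehydrogenase) across a dose range.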

[31] = Binding affinity to PE/PG lipid vesicles assessed as induction of large blue shift at 1 uM by fluorescence assay; format: physicochemical
[32] = system: Lipopolysaccharide (LPS); assay: Binding affinity to LPS assessed as inhibition of LPS-induced LAL enzyme activation at 9 uM after 30 mins by spectrophotometric analysis; summary of the method: as §6
[33] = Binding affinity to PC/Chol lipid vesicles assessed as induction of large blue shift at 1 uM by fluorescence assay; format: physicochemical
[34] = system: Pseudomonas aeruginosa; assay: Antibacterial activity against Pseudomonas aeruginosa ATCC BAA-427 after 18 hrs by broth dilution method; format: functional; conditions: ATCC BAA-427, 18 h; summary of the method: as §5
[35] = system: Candida parapsilosis; assay: Antifungal activity against Candida parapsilosis ATCC 22019 after 48 hrs by NCCLS microbroth dilution method; format: functional; conditions: Lodderomyces parapsilosis, ATCC 22019, 48 h; summary of the method: as §2
[36] = system: Staphylococcus aureus; assay: Antibacterial activity against methicillin-resistant Staphylococcus aureus after 18 hrs by broth dilution method; format: functional; summary of the method: as §5
[37] = system: RAW264.7; assay: Antiinflammatory activity in mouse RAW264.7 cells assessed as downregulation of LPS-induced TNFalpha expression at 4.5 uM after 24 hrs by Western blotting analysis; format: functional, cell-based; summary of the method: as §4

With `C[C@H](N)C(=O)O` [ALANINE] the Activity [1] was “Active”, the MIC [2] was > 25 µM and the Activity [3] was 13%. The Activity [4] was “Active”, the Drug uptake [5] was “Not Active” and the MIC [6] was > 25 µM. For the same compound, the Activity [7] was “Active”, the MIC [8] was 8 µM (≈ 0.713 µg/mL) and the Activity [9] was “Active”. The inhibition [10] was 3%, the MIC [11] was > 25 µM and the Activity [12] was “Not Active”. For the same compound, the MIC [13] was 25 µM (≈ 2.23 µg/mL), the MIC [14] was 20 µM (≈ 1.78 µg/mL) and the Drug uptake [15] was “Active”. The inhibition [16] was “Active”, the MIC [17] was 6.25 µM (≈ 0.557 µg/mL) and the inhibition [18] was “Active”. For the same compound, the Activity [19] was “Active”, the MIC [20] was 4.5 µM (≈ 0.401 µg/mL) and the Activity [21] was “Active”. For the same compound, the Activity [22] was “Non-toxic”, the MIC [23] was > 25 µM and the MIC [24] was 25 µM (≈ 2.23 µg/mL). For the same compound, the inhibition [25] was 10%, the Activity [26] was “Active” and the Activity [27] was “Non-toxic”. For the same compound, the hemolysis at 60 µM [28] was 1%, the Activity [29] was “Active” and the Activity [30] was “Toxic”. For the same compound, the Activity [31] was “Active”, the inhibition [32] was 7% and the Activity [33] was “Not Active”. For the same compound, the MIC [34] was 6.25 µM (≈ 0.557 µg/mL), the MIC [35] was 25 µM (≈ 2.23 µg/mL) and the MIC [36] was > 25 µM. For the same compound, the Activity [37] was “Active”.
